Experimental findings from ChEMBL document CHEMBL4138318, “Discovery of 5-Cyano-6-phenylpyrimidin Derivatives Containing an Acylurea Moiety as Orally Bioavailable Reversal Agents against P-Glycoprotein-Mediated Mutidrug Resistance” (J Med Chem, 2018) are described below.

Series [1] is described as follows: Cytotoxicity against human SW620/AD300 cells assessed as survival at 2 uM after 72 hrs by MTT assay relative to control. Conditions: read-out: Survival. Type of series: cell-based.
A short description of series [2]: Cytotoxicity against human SW620 cells assessed as survival at 2 uM after 72 hrs by MTT assay relative to control. Type of series: cell-based, SW-620. Conditions: read-out: Survival. (In general: Tetrazolium assays rely on reduction of a dye to a coloured formazan, in cell work by metabolically active cells.)
Series [3] addresses ATP-dependent translocase ABCB1 (Homo sapiens, UniProt P08183). Briefly: Inhibition of ABCB1 in human SW620/AD300 cells assessed as potentiation of paclitaxel-induced cytotoxicity by measuring fold reduction in paclitaxel IC50 at 2 uM after 72 hrs by MTT assay relative to paclitaxel alone. Type of series: cell-based. A digest of the protocol:
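SW620/AD300 cells (~5×10^3/well) treated with graded paclitaxel with or without modulator (2 µM, or 0.5-2 µM in dose series; 0.1% DMSO solvent control) for 72 h; MTT (5 mg/mL stock) added 4 h, absorbance 490 nm. IC50 as mean ± SD of three independent runs; reversal fold = paclitaxel IC50 without/with modulator.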

A value given as a limit tells only on which side of the number the result lay.

Chain of ATP-dependent translocase ABCB1 (P08183 whole entry): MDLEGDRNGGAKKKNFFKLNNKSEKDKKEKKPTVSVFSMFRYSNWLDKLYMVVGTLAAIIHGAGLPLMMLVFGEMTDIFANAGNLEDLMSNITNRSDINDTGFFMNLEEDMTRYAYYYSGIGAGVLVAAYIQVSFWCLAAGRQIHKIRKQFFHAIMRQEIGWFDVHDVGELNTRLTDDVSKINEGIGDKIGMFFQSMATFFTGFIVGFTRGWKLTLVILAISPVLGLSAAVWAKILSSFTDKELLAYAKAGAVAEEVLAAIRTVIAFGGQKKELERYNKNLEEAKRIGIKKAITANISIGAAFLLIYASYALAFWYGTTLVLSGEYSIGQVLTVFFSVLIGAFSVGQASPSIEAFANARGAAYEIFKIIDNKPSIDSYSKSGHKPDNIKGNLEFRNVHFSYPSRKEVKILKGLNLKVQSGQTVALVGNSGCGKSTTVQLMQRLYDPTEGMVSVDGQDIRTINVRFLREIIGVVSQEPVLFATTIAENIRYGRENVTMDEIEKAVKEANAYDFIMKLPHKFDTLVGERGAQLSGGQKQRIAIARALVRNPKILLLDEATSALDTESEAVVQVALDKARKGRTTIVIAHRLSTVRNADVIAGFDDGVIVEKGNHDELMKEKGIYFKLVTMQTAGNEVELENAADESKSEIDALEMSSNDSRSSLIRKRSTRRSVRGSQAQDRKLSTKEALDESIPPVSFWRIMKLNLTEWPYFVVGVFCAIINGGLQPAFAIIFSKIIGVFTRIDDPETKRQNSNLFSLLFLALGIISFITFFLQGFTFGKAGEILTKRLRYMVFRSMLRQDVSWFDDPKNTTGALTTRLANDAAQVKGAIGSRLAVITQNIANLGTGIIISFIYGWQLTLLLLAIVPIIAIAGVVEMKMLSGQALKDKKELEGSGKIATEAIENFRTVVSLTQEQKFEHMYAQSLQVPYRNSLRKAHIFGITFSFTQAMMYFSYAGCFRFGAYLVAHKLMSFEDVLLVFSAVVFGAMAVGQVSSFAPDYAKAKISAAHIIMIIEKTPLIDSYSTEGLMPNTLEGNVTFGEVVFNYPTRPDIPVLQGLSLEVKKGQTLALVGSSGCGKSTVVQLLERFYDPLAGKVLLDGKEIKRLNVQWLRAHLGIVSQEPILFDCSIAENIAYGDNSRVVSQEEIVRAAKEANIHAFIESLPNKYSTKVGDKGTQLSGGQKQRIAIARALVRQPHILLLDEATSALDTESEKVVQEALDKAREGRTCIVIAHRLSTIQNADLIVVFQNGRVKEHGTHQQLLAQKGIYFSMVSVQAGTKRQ

Turning to `COc1ccccc1Nc1nc(SCc2cn(CC(=O)NC(=O)Nc3ccccn3)nn2)nc(-c2ccc(C)cc2)c1C#N`, the viability at 72 h, 2 µM in series [1] and in series [2] was more than 90% throughout. Moreover, in series [3], the “fold change (FC)” value amounted to 10.71.

In the case of `COc1cc(-c2nc(SCc3cn(CC(=O)NC(=O)Nc4ccccn4)nn3)nc(Nc3cccc(Cl)c3)c2C#N)cc(OC)c1OC`, the viability at 72 h, 2 µM in series [1] and in series [2] was more than 90% each time. Moreover, the “fold change (FC)” value in series [3] stood at 1.37.

For `COc1cc(-c2nc(SCC(=O)NC(=O)Nc3ccccn3)nc(Nc3ccc(Cl)cc3)c2C#N)cc(OC)c1OC`, the viability at 72 h, 2 µM in series [1] and in series [2] was more than 90% throughout. In addition, the “fold change (FC)” value in series [3] is listed as 12.61.

As for `COc1cc(-c2nc(SCC(=O)NC(=O)Nc3ccccn3)nc(Nc3ccccc3Cl)c2C#N)cc(OC)c1OC`, the viability at 72 h, 2 µM in series [1] and in series [2] was more than 90% in each case. Further, the “fold change (FC)” value in series [3] is listed as 38.05.

In the case of `COc1cc(-c2nc(SCc3cn(CC(=O)NC(=O)Nc4ccccn4)nn3)nc(Nc3ccc(C)cc3)c2C#N)cc(OC)c1OC`, the viability at 72 h, 2 µM in series [1] and in series [2] was more than 90% in each case. Also, the “fold change (FC)” value in series [3] came to 6.23.

Turning to `COc1cc(-c2nc(SCC(=O)NC(=O)Nc3ccccn3)nc(Nc3cccc(C(F)(F)F)c3)c2C#N)cc(OC)c1OC`, the viability at 72 h, 2 µM in series [1] and in series [2] was more than 90% each time. Moreover, the “fold change (FC)” value in series [3] came to 58.14.

On to `Cc1ccc(Nc2nc(SCc3cn(CC(=O)NC(=O)Nc4ccccn4)nn3)nc(-c3ccc(Br)cc3)c2C#N)cc1`, for which the viability at 72 h, 2 µM in series [1] and in series [2] was more than 90% throughout. In addition, in series [3], the “fold change (FC)” value is recorded as 1.41.

For `Cc1ccc(-c2nc(SCc3cn(CC(=O)NC(=O)Nc4ccccn4)nn3)nc(Nc3ccc(C(C)C)cc3)c2C#N)cc1`, the viability at 72 h, 2 µM in series [1] and in series [2] was more than 90% throughout. Also, the “fold change (FC)” value in series [3] worked out at 1.18.

With `Cc1ccc(Nc2nc(SCc3cn(Cc4ccccc4Cl)nn3)nc(-c3ccc(Br)cc3)c2C#N)cc1`, the “fold change (FC)” value in series [3] is reported as 3.39.

In the case of `Cc1ccc(-c2nc(SCc3cn(CC(=O)NC(=O)Nc4ccccn4)nn3)nc(Nc3cccc(C(F)(F)F)c3)c2C#N)cc1`, the viability at 72 h, 2 µM in series [1] and in series [2] was more than 90% in each case. In addition, the “fold change (FC)” value in series [3] was determined as 1.88.

Turning to `COc1cc(-c2nc(SCC(=O)NC(=O)Nc3ccccn3)nc(Nc3cccc([N+](=O)[O-])c3)c2C#N)cc(OC)c1OC`, the viability at 72 h, 2 µM in series [1] and in series [2] was more than 90% in each case. The “fold change (FC)” value in series [3] was determined as 82.08.

For the compound `Cc1ccc(Nc2nc(SCc3cn(Cc4ccccc4Cl)nn3)nc(-c3ccc(C(C)C)cc3)c2C#N)cc1`, in series [3], the “fold change (FC)” value is listed as 46.

Regarding `COc1ccccc1Nc1nc(SCC(=O)NC(=O)Nc2ccccc2)nc(-c2cc(OC)c(OC)c(OC)c2)c1C#N`, the viability at 72 h, 2 µM in series [1] and in series [2] was more than 90% each time. Further, in series [3], the “fold change (FC)” value stood at 3.66.

For `Cc1ccc(-c2nc(SCC(=O)NC(=O)Nc3ccccn3)nc(Nc3cccc(C(F)(F)F)c3)c2C#N)cc1`, the viability at 72 h, 2 µM in series [1] and in series [2] was more than 90% throughout. In addition, the “fold change (FC)” value in series [3] worked out at 6.06.

On to `CC(C)c1ccc(-c2nc(SCc3cn(CC(=O)NC(=O)Nc4ccccn4)nn3)nc(Nc3ccccc3O)c2C#N)cc1`, for which the viability at 72 h, 2 µM in series [1] and in series [2] was more than 90% each time. In addition, the “fold change (FC)” value in series [3] worked out at 13.64.

Take `COc1cc(-c2nc(SCC(=O)NC(=O)Nc3ccccn3)nc(Nc3ccc(C(F)(F)F)cc3)c2C#N)cc(OC)c1OC`: the viability at 72 h, 2 µM in series [1] and in series [2] was more than 90% in each case. For the same compound, the “fold change (FC)” value in series [3] was found to be 3.56.

For `N#Cc1c(Nc2ccc(Cl)cc2)nc(SCC(=O)NC(=O)Nc2ccccn2)nc1-c1ccc(F)c(F)c1`, the viability at 72 h, 2 µM in series [1] and in series [2] was more than 90% in each case. Also, in series [3], the “fold change (FC)” value worked out at 3.5.

As for `Cc1ccccc1Nc1nc(SCc2cn(CC(=O)NC(=O)Nc3ccccn3)nn2)nc(-c2ccc(C(C)C)cc2)c1C#N`, the viability at 72 h, 2 µM in series [1] and in series [2] was more than 90% each time. Also, the “fold change (FC)” value in series [3] turned out to be 4.69.

Consider `Cc1cccc(Nc2nc(SCC(=O)NC(=O)Nc3ccccn3)nc(-c3ccc(C(C)C)cc3)c2C#N)c1`, for which the viability at 72 h, 2 µM in series [1] and in series [2] was more than 90% each time. In series [3], the “fold change (FC)” value is 2.62.

On to `COc1cc(-c2nc(SCC(=O)NC(=O)Nc3ccccc3)nc(Nc3ccc(F)cc3)c2C#N)cc(OC)c1OC`, for which the viability at 72 h, 2 µM in series [1] and in series [2] was more than 90% each time. Also, the “fold change (FC)” value in series [3] stood at 25.37.

As for `N#Cc1c(Nc2cccc(C(F)(F)F)c2)nc(SCc2cn(CC(=O)NC(=O)Nc3ccccn3)nn2)nc1-c1ccc(Br)cc1`, the viability at 72 h, 2 µM in series [1] and in series [2] was more than 90% each time. For the same compound, the “fold change (FC)” value in series [3] is given as 2.4.

In the case of `COc1cc(-c2nc(SCC(=O)NC(=O)Nc3ccccc3)nc(Nc3cccc([N+](=O)[O-])c3)c2C#N)cc(OC)c1OC`, the viability at 72 h, 2 µM in series [1] and in series [2] was more than 90% throughout. The “fold change (FC)” value in series [3] was determined as 21.04.

For `COc1ccc(Nc2nc(SCc3cn(CC(=O)NC(=O)Nc4ccccn4)nn3)nc(-c3ccc(C)cc3)c2C#N)cc1`, the viability at 72 h, 2 µM in series [1] and in series [2] was more than 90% each time. Further, the “fold change (FC)” value in series [3] is reported as 1.18.

In the case of `COc1cc(-c2nc(SCc3ccccc3)nc(Nc3ccc(Cl)cc3)c2C#N)cc(OC)c1OC`, the viability at 72 h, 2 µM in series [1] and in series [2] was more than 90% each time. Further, the “fold change (FC)” value in series [3] is given as 1.24.

With `COc1ccccc1Nc1nc(SCc2cn(CC(=O)NC(=O)Nc3ccccn3)nn2)nc(-c2ccc(C(C)C)cc2)c1C#N`, the viability at 72 h, 2 µM in series [1] and in series [2] was more than 90% throughout. Further, in series [3], the “fold change (FC)” value was 10.18.

Take `CC(C)c1ccc(-c2nc(SCC(=O)NC(=O)Nc3ccccn3)nc(Nc3cccc(C(F)(F)F)c3)c2C#N)cc1`: the viability at 72 h, 2 µM in series [1] and in series [2] was more than 90% in each case. For the same compound, the “fold change (FC)” value in series [3] was determined as 37.04.

As for `CC(C)c1ccc(-c2nc(SCc3cn(CC(=O)NC(=O)Nc4ccccn4)nn3)nc(Nc3ccccc3Cl)c2C#N)cc1`, the viability at 72 h, 2 µM in series [1] and in series [2] was more than 90% each time. Further, in series [3], the “fold change (FC)” value is recorded as 4.75.

For `COc1cc(-c2nc(SCC(=O)Nc3ccccn3)nc(Nc3cccc(Cl)c3)c2C#N)cc(OC)c1OC`, the viability at 72 h, 2 µM in series [1] and in series [2] was more than 90% throughout. The “fold change (FC)” value in series [3] was found to be 5.51.

Regarding `Cc1ccc(Nc2nc(SCC(=O)NC(=O)Nc3ccccn3)nc(-c3ccccc3)c2C#N)cc1`, the viability at 72 h, 2 µM in series [1] and in series [2] was more than 90% throughout. Besides, the “fold change (FC)” value in series [3] is listed as 1.67.

Take `COc1ccccc1Nc1nc(SCC(=O)NC(=O)Nc2ccccn2)nc(-c2ccc(F)c(F)c2)c1C#N`: the viability at 72 h, 2 µM in series [1] and in series [2] was more than 90% in each case. Also, the “fold change (FC)” value in series [3] is listed as 13.42.

As for `COc1cc(-c2nc(SCc3ccccc3)nc(Nc3cccc(Cl)c3)c2C#N)cc(OC)c1OC`, the viability at 72 h, 2 µM in series [1] and in series [2] was more than 90% throughout. For the same compound, in series [3], the “fold change (FC)” value is recorded as 1.05.

As to `N#Cc1c(Nc2ccc(Cl)cc2)nc(SCC(=O)NC(=O)Nc2ccccn2)nc1-c1ccc(Cl)cc1`, the viability at 72 h, 2 µM in series [1] and in series [2] was more than 90% each time. Besides, the “fold change (FC)” value in series [3] stood at 2.32.

Regarding `CC(C)c1ccc(Nc2nc(SCc3cn(CC(=O)NC(=O)Nc4ccccn4)nn3)nc(-c3ccc(Br)cc3)c2C#N)cc1`, the viability at 72 h, 2 µM in series [1] and in series [2] was more than 90% each time. Also, in series [3], the “fold change (FC)” value was 1.7.

Take `Cc1ccc(Nc2nc(SCc3cn(Cc4ccccc4Cl)nn3)nc(-c3ccc(C)cc3)c2C#N)cc1`: in series [3], the “fold change (FC)” value worked out at 21.69.

Consider `Cc1ccc(Nc2nc(SCc3cn(CC(=O)NC(=O)Nc4ccccn4)nn3)nc(-c3ccc(C(C)C)cc3)c2C#N)cc1`, for which the viability at 72 h, 2 µM in series [1] and in series [2] was more than 90% in each case. The “fold change (FC)” value in series [3] is 6.86.

As for `CC(C)c1ccc(-c2nc(SCc3cn(CC(=O)NC(=O)Nc4ccccn4)nn3)nc(Nc3cccc([N+](=O)[O-])c3)c2C#N)cc1`, the viability at 72 h, 2 µM in series [1] and in series [2] was more than 90% each time. Further, the “fold change (FC)” value in series [3] is on record as 2.99.

As to `N#Cc1c(Nc2ccccc2Cl)nc(SCC(=O)NC(=O)Nc2ccccn2)nc1-c1ccc(F)c(F)c1`, the viability at 72 h, 2 µM in series [1] and in series [2] was more than 90% in each case. In addition, the “fold change (FC)” value in series [3] stood at 14.24.

Take `CC(C)c1ccc(-c2nc(SCc3cn(CC(=O)NC(=O)Nc4ccccn4)nn3)nc(Nc3ccc(F)cc3)c2C#N)cc1`: the viability at 72 h, 2 µM in series [1] and in series [2] was more than 90% in each case. For the same compound, the “fold change (FC)” value in series [3] was determined as 2.11.

`N#Cc1c(Nc2cccc(C(F)(F)F)c2)nc(SCC(=O)NC(=O)Nc2ccccn2)nc1-c1ccc(Cl)cc1`: the viability at 72 h, 2 µM in series [1] and in series [2] was more than 90% each time. Besides, the “fold change (FC)” value in series [3] is 2.86.

Consider `CC(C)c1ccc(-c2nc(SCc3cn(CC(=O)NC(=O)Nc4ccccn4)nn3)nc(Nc3ccccc3F)c2C#N)cc1`, for which the viability at 72 h, 2 µM in series [1] and in series [2] was more than 90% in each case. For the same compound, in series [3], the “fold change (FC)” value is on record as 2.74.

With `COc1cc(-c2nc(SCc3cn(Cc4ccccc4Cl)nn3)nc(Nc3ccc(C)cc3)c2C#N)cc(OC)c1OC`, the “fold change (FC)” value in series [3] stood at 27.54.

Take `Cc1ccccc1Nc1nc(SCc2cn(Cc3ccc(Cl)cc3)nn2)nc(-c2ccccc2)c1C#N`: the “fold change (FC)” value in series [3] was 116.
